Bioassay records: PubChem BioAssay, Johns Hopkins Ion Channel Center
TRPC4 potent: allosteric potentiators of mouse TRPC4 channel; Q9QUQ5; HEK293 TRPC4beta/mu-opioid, DAMGO EC20, Fluo-4 Ca2+ flux; active compounds read high; B-score at 10 µM; hit rate 0.42% among 310,000;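 active = B-score of calcium response area above 5 SD of library B-scores, with initial fluorescence ratio within 5 SD of library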
TRPC6 act: activators of mouse TRPC6 channel; Q61143; HEK293-TRPC6 membrane potential dye fluorescence; active compounds read high; B-score at 10 µM; hit rate 0.13% among 310,000;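 active = B-score of the integrated fluorescence ratio above library mean plus 3 SD, and starting fluorescence ratio within library mean plus 5 SD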;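 note: higher score means more depolarization so channel activation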
Target sequence (Q61143 whole entry, looked up): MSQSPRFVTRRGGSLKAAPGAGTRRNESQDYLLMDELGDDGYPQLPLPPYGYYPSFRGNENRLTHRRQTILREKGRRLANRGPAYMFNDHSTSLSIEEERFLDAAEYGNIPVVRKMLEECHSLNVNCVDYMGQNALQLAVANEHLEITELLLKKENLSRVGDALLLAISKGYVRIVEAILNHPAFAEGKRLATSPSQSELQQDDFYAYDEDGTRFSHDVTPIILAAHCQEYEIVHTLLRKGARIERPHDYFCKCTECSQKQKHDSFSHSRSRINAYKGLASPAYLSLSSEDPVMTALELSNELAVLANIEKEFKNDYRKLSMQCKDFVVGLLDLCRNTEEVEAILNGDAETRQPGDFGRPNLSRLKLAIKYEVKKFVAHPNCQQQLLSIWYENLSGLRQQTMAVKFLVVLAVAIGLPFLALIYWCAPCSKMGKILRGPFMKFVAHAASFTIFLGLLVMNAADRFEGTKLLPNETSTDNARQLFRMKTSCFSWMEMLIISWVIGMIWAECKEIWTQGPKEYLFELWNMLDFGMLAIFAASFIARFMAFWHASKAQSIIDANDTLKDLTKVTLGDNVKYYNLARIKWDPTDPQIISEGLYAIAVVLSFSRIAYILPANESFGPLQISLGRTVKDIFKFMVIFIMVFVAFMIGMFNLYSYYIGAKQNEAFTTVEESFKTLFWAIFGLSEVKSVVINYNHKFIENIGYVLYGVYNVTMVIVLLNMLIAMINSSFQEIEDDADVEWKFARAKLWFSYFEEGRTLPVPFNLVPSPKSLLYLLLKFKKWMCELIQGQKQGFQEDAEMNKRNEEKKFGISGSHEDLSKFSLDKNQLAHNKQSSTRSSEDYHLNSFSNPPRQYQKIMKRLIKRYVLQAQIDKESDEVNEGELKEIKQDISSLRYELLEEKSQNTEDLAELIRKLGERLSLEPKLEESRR
TRPC4 block: inhibitors of mouse TRPC4 channel; Q9QUQ5; HEK293 TRPC4beta/mu-opioid, DAMGO-evoked Fluo4 calcium flux; active compounds read low; B-score at 10 µM; hit rate 0.39% among 300,000; AID 2247;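 active = B-score over 3 SD under the library average, no early fluorescence shift, positive overall ratio signal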
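Material: HEK293 cells with stable TRPC4beta plus mu-opioid receptor expression / Probe or stimulus: DAMGO in two steps, submaximal then maximal / Compound: single concentration per test compound / Technique: kinetic Fluo4 fluorescence imaging of calcium influx / Read-out: per-well B score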
TRPC4 act: TRPC4 (mouse) channel activation. Q9QUQ5. HEK293 TRPC4beta/mu-opioid, Fluo4 calcium fluorescence; active compounds read high. B-score at 10 µM. hit rate 0.49% among 310,000;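 active = B-score above 5 SD of library B-scores, and initial fluorescence ratio not above library mean plus 5 SD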;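 note: positive B-score marks a calcium rise read as TRPC4 activation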
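Technique: kinetic Fluo4 calcium fluorescence; Test system: TRPC4beta and mu-opioid receptor HEK293 stable cells; Measure: B-scored integrated calcium fluorescence ratio; Benchmarks: low control buffer alone, high control maximal DAMGO; Schedule: 45 min room-temperature Fluo4 loading, 110 s read.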
TRPC6 inhibitor: mouse TRPC6 channel inhibition; hit rate 1.1% among 310,000; Q61143; HEK293-TRPC6, membrane potential dye, ACh-evoked depolarization; active compounds read low; B-score at 10 µM;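 active = B-score under library mean minus 3 SD, initial fluorescence not abnormally high, positive integrated signal ratio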;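 note: B-score derived from integrated fluorescence ratio over the kinetic read; more negative B-score means stronger inhibition of depolarization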
Large screens that a line does not name were inactive. This is a sample that favours compounds with a hit; in the whole collection about 2.3% have one here.

Nc1ccc(N(CCO)CCO)cc1	none
Cc1sc(NC(=O)c2ccco2)c(C(c2cccnc2)N2CCN(c3ccc(F)cc3)CC2)c1C (stereo unspecified)	none
CCCCCCC/C=N/Nc1nnc(Cc2ccccc2)c(=O)[nH]1	none
Cc1ccc(S(=O)(=O)NC(=O)COc2ccccc2C)c(C)c1	none
CC(C)Cc1ccc(CN2CCCC(NC(=O)CCn3cnnn3)C2)cc1 (stereo unspecified)	TRPC4 act 104
CN(Cc1ccc(OC(F)F)cc1)C(=O)c1ccccc1Sc1ccccc1C#N	none
O=c1c(N=Nc2ccc(O)cc2)c(-c2ccccc2)[nH]n1-c1ccc([N+](=O)[O-])cc1	none
CCCN1CN(Cc2ccco2)c2nc3ccccc3n2C1	TRPC4 block -6
Cc1cc(Br)ccc1NC(=O)CN(C)Cc1cccs1	none
Cc1ccc(C)c(CN2CCC(CNC(=O)Nc3ccc(Cl)cc3)CC2)c1	TRPC4 potent 14
CCN1CCN(Cc2ccc(NC(=O)CC3Oc4ccc(C)cc4NC3=O)cc2)CC1 (stereo unspecified)	none
CN1C(=O)CSC1=NC12CC3CC(CC(C3)C1)C2	TRPC4 block -6
COc1ccc(CCC(=O)Nc2cc(Cl)ccc2N2CCN(C)CC2)cc1	TRPC4 potent 12
CN1CCN(c2ccc(Cl)cc2NC(=O)/C=C/c2ccc(F)cc2)CC1	TRPC4 potent 13
O=C1[C@H]2[C@@H](/C=C/c3ccccc3)N3C(=O)CN(Cc4ccccn4)C(=O)[C@@]3(Cc3ccccc3)[C@H]2C(=O)N1c1ccccc1	none
CCN(CC)c1ccc2c(Cl)c(Br)c(=O)oc2c1	TRPC4 block -6
O=C(CSC1=NCCS1)Nc1ccnc2ccccc12	none
Cc1cc(C)c(S(=O)(=O)c2c(C)cccc2C)c(OCC(C)C)n1	none
Cc1cc(N2CCN(S(=O)(=O)c3ccc(Cl)c(Cl)c3)CC2)c2ccccc2n1	none
S=c1[nH]nc(-c2ccc(Cl)cc2Cl)n1-c1ccccc1	none
CCN1CCN(CCC(=O)Nc2ccccc2OC)CC1	TRPC4 potent 19
COc1cc(/C=C2\SC(=S)N(NC(=O)c3ccccc3OC)C2=O)ccc1O	none
CN1CCCN(C(=O)c2cc(-c3ccc(Cl)c(Cl)c3Cl)nc3ccccc23)CC1	TRPC4 act 52
O=C(Nc1ccccc1N1CCN(C(=O)c2ccc(Cl)cc2)CC1)c1cccc([N+](=O)[O-])c1	TRPC4 block -6
CCCOc1ccc(-c2nc(SCc3ccccc3)[nH]c(=O)c2C#N)cc1OC	TRPC4 block -7
COC(=O)/C=C/CC(C)OS(N)(=O)=O (stereo unspecified)	none
CCOc1cc(/C=C2\CN(CC)C/C(=C\c3ccc(O)c(OCC)c3)C2=O)ccc1O	TRPC4 potent 17
O=C(COC(=O)c1cc2c(s1)CCCCC2)NC1CCS(=O)(=O)C1 (stereo unspecified)	TRPC4 potent 88
Cc1ccc(-n2cc(CNCCCn3cccn3)c(-c3cccc(C)c3)n2)cc1	TRPC4 act 43
Cc1nn(Cc2noc(C(=O)NCCc3ccccn3)n2)c(C)c1Br	TRPC4 act 82
Cc1ccc(OCCn2c(C)nc3ccccc32)cc1	TRPC4 block -6
CC(C)CCn1c(=O)c2ccccc2n2c(CCC(=O)NCC3CCCO3)nnc12 (stereo unspecified)	none
O=[N+]([O-])c1cc(Cl)ccc1N1CCN(c2ccccc2O)CC1	TRPC4 potent 12
Cn1cccc1CNC1CCCCC1	none
Cc1cccc(N(CC(=O)N2CCc3ccccc3C2)S(C)(=O)=O)c1C	none
CCOC(=O)C(CCCCCOc1ccccc1[N+](=O)[O-])C(=O)OCC	TRPC4 block -6
CCCCNC(=O)CCC(=O)Nc1ccc2nc(N3CCOCC3)cc(C)c2c1	none
Cc1ccc([N+](=O)[O-])cc1NC(=O)CCCOc1ccccc1	none
COc1ccccc1CNc1ncc(-c2ccc(F)cc2)n1C	none
CCOc1cc(N2CCOCC2)c(OCC)cc1NC(=O)c1ccc2ccccc2n1	TRPC4 potent 11
Cc1ccc(NC(=O)CN2CCc3ccccc3C2)cc1F	TRPC4 block -7
N#CC1=C(N)C(C#N)(C#N)C(c2cccnc2)C2CC(c3ccccc3)CC=C12 (stereo unspecified)	TRPC4 potent 36
CC(=O)Nc1ccc(CN2CCCC(CO)(Cc3ccccc3C)C2)cc1 (stereo unspecified)	none
COc1ccc(Cl)cc1C(=O)Nc1ccccc1N1CCN(C)CC1	TRPC4 act 126
CCC(=O)c1ccc(OCC(O)CNCCc2ccc(Cl)cc2)cc1 (stereo unspecified)	TRPC4 act 59
COc1ccc(CNCc2cc(C)c(OC)cc2C)c(OC)c1	TRPC4 block -5
Cc1nc(Nc2ccccc2)sc1C(=O)Nc1ccccc1	none
O=Cc1cc(N=Nc2cccc(C(=O)O)c2)ccc1O	none
CCCN(CC(=O)Nc1ccccc1OC)C(=O)c1cccc(S(=O)(=O)Nc2ccc(OC)cc2)c1	none
COc1ccc(S(=O)(=O)NC(C)C(=O)Nc2ccc3c(c2)OCO3)cc1OC (stereo unspecified)	none
Cc1ccc(CN(C(=O)c2cc(=O)c3cc(Cl)c(C)cc3o2)C2CCS(=O)(=O)C2)cc1 (stereo unspecified)	TRPC4 potent 19
CN(C)C(CNc1ncnc2sc3c(c12)CCCC3)c1ccco1 (stereo unspecified)	TRPC4 act 121
COc1ccc(-n2nc(N)c(C(N)=O)n2)cc1	none
COC(=O)c1cn(-c2ccccc2)nc1-c1ccc(OC)cc1	none
O=c1[nH]ncc(NCCc2ccccc2)c1Cl	none
COc1ccc(NC(=O)CCc2nc(-c3ccccc3F)no2)cc1	none
CC1=C(c2ccccc2)C(=S)NC(C)(C)C1	none
O=C(c1ccc(F)cc1)N1CCCC(C(=O)N2CCc3ccccc3C2)C1 (stereo unspecified)	none
Cc1ccc(-n2cc(CNCCCn3ccnc3C)c(-c3ccc(F)cc3)n2)cc1	none
CCCc1c(-c2ccc(O)cc2)nn(-c2ccc(O)cc2)c1-c1ccc(O)cc1	TRPC4 potent 27
O=C(Cc1cccs1)Nc1nc(-c2ccc(F)cc2F)cs1	TRPC4 potent 85
O=S(=O)(Nc1cccc(-c2ccc3nncn3n2)c1)c1cc(F)ccc1F	none
Nc1nc2ccccc2n1CCOc1ccc(F)cc1	TRPC4 block -6
O=c1c2ccccc2nc(COc2ccccc2)n1/N=C/c1cc([N+](=O)[O-])ccc1O	TRPC4 potent 27
CCn1cc(CNC(=O)CCSc2nc(-c3ccco3)cc(C(F)(F)F)n2)cn1	none
CCOc1ccc(C(=O)N2CCN(Cc3ccccc3)CC2)cc1	none
Cc1ccc(NC(=S)NC2CC3CCC(C2)N3Cc2ccco2)c(C)c1 (stereo unspecified)	TRPC4 act 116
COc1ccc(N(CC(=O)NC2CCCC2)C(=O)Cn2nnc(-c3ccc(F)cc3)n2)cc1	none
